Data: paper PMC9929485 (International Journal for Parasitology: Drugs and Drug …, 2023)

Experiments:
[1] = Cytotoxicity assay; assay type: cell-based; conditions: African green monkey, Vero cells
Outline: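 Vero cells were seeded at 1 × 10^4 per well, grown to monolayer, then exposed for 24 h to 0.78125–100 μM test compound in DMEM with 1% FBS (DMSO <1% v/v), with an untreated control. Viability was read by CCK-8 (1 h, absorbance 450 nm). Survival % = (treated − blank)/(control − blank) × 100. Triplicate independent experiments.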

[2] = tested on: T. gondii tachyzoites in Vero cells; assay: Plaque assay; assay type: cell-based, Toxoplasma gondii RH strain
Outline: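 Proliferation arm: Vero monolayers were infected with 2 × 10^4 tachyzoites per well for 8 h, then given 0.625–10.0 μM test compound in DMEM with 1% FBS for 24 h. Invasion arm: tachyzoites were pre-exposed to compound, then allowed to infect Vero cells for 2 h. Drug-free controls were included. After 48, 72 or 96 h, cells were PBS-washed, fixed in 4% paraformaldehyde and stained with crystal violet for 10 min. PVs per field and parasites per PV were counted in ≥20 random fields per well (40× objective).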

[3] = tested on: T. gondii tachyzoites; assay: Anti-invasion assessment by qPCR; assay type: cell-based, Toxoplasma gondii RH strain
Outline: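 Vero monolayers were preincubated with 0.625–10.0 μM test compound in DMEM with 1% FBS. Controls were 11.5 μM azithromycin (positive) and no drug (negative). Then 2 × 10^6 fresh tachyzoites were added per well for 2 h. Cells were washed twice with DPBS and kept in DMEM for 24 h. DNA was extracted and the T. gondii 529 bp repeat quantified by qPCR. Inhibition rate is relative to untreated control, from triplicate independent experiments.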

[4] = tested on: T. gondii tachyzoites; assay: Anti-proliferation activity by qPCR; assay type: cell-based, Toxoplasma gondii RH strain
Outline: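 Vero monolayers in 6-well plates were infected with 2 × 10^5 tachyzoites per well. After 8 h, test compound (0.625–10.0 μM) or azithromycin was added in DMEM with 1% FBS for 24 h, with a drug-free negative control. Total DNA was extracted and the 529 bp repeat quantified by qPCR. EC50 and therapeutic index were calculated. Values are mean ± SD of at least three independent experiments.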

[5] = Safety assay in mice; assay type: in vivo, mouse; conditions: 5, 10 or 20 mg/kg intraperitoneal, over 7 days
Outline: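 BALB/c mice received test compound ip once daily for 7 days at 5, 10 or 20 mg/kg. It was formulated at 2 mg/mL in saline with 10% ethanol and 10% Cremophor EL. Controls received solvent alone or PBS. Clinical toxicity was monitored during dosing and for a further 23 days.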

[6] = Pharmacokinetics in mouse plasma; assay type: in vivo; conditions: female, BALB/c, ip, 20 mg/kg
Outline: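 Test compound was formulated at 2 mg/mL in saline with 10% ethanol and 10% Cremophor EL. It was given ip at 20 mg/kg to 9 female BALB/c mice. Blood was sampled at 0, 0.083, 0.25, 0.5, 1, 2, 4, 8, 12 and 24 h and centrifuged at 3000 rpm for 10 min; plasma was stored at −20 °C. The PK model was selected by minimum AIC. Parameters are mean ± SD (n = 3).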

[7] = tested on: T. gondii tachyzoites; assay: In vivo activity against T. gondii in infected mice; design: species or system Toxoplasma gondii RH strain in BALB/c mouse; conditions: 20 mg/kg intraperitoneal once a day for 7 days, P ≤ 0.05
Outline: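 BALB/c mice were infected ip with 1 × 10^3 RH tachyzoites. Treatment started 4 h later, ip once daily for 7 days: test compound 20 mg/kg·bw, azithromycin 50 mg/kg·bw (positive control) or PBS. One mL of ascites was aspirated, washed and centrifuged, and DNA extracted. Parasites were quantified by PCR against a standard curve of serially diluted RH tachyzoite DNA (3.00 × 10^6 to 3.00 × 10^3/mL).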

[8] = tested on: T. gondii tachyzoites in Vero cells; assay: Transmission electron microscopy; assay type: cell-based, Toxoplasma gondii RH strain; conditions: 5 μM
Outline: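 Vero cells in T25 flasks were infected with 2 × 10^6 tachyzoites for 8 h, then cultured with 5 μM test compound for 8 or 24 h. Cells were detached with TrypLE (2 min), PBS-washed and fixed in 2.5% glutaraldehyde (4 °C, 12 h). Post-fixation used 1% osmium in the dark for 1.5 h. Samples were dehydrated through alcohol and acetone and embedded in Epon. Ultrathin sections were stained with uranyl acetate/lead citrate and examined by TEM.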

[9] = tested on: T. gondii tachyzoites; assay: Mitochondrial membrane potential; assay type: cell-based, Toxoplasma gondii RH strain; conditions: 1 or 5 μM, 8 or 24 h, P ≤ 0.05
Outline: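 Tachyzoites inside Vero monolayers were treated with 1 or 5 μM test compound in DMEM for 8 or 24 h. After a PBS wash, cultures were stained with 50 nM MitoTracker Red CMXRos for 20 min. Fluorescence was read on a microplate reader. Triplicate experiments.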

[10] = tested on: T. gondii tachyzoites; assay: ATP level in tachyzoites; assay type: cell-based, Toxoplasma gondii RH strain; conditions: 1 or 5 μM, 8 or 24 h, P ≤ 0.05
Outline: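 Infected Vero cultures were exposed to 1 or 5 μM test compound in DMEM for 8 or 24 h. Tachyzoites were then isolated, purified and lysed, and ATP was measured and expressed as μmol/L. Three independent experiments were run.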

[11] = tested on: T. gondii tachyzoites; assay: ROS production assay; assay type: cell-based, Toxoplasma gondii RH strain; conditions: 1 or 5 μM, dose-dependent
Outline: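 Infected Vero cultures were treated with 1 or 5 μM test compound or left untreated. Then 2 × 10^6 tachyzoites were isolated and PBS-washed. They were loaded with 7.5 μM CMH2DCFDA for 10 min, washed three times and resuspended in PBS. Fluorescence was read at excitation 488 nm and emission 525 nm. Triplicate experiments.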

For `CCCCCCCc1cc(O)c2ccccc2[n+]1[O-]` [HQNO, 2-Heptyl-4-hydroxyquinoline N-oxide], the IC50 at 24 h [1] was 33.4 µM, the “tachyzoite growth (plaques formed)” value ([2]; 0.625–10 μM, after 6 days of incubation) was “dose-dependent inhibition” and the “average number of tachyzoites within the PVs” value ([2]; P ≤ 0.05) was “decreased”. The “invasion and proliferation ability of T. gondii (plaque)” value ([2]; after 48 h, 72 h, 96 h of incubation, P ≤ 0.05) was “significantly reduced”, the “PV number vs control” value ([2]; pre- and post-infection, P ≤ 0.05) was “decreased significantly” and the “T. gondii invasion vs control” value ([3]; 0.625–10 μM, P ≤ 0.05) was “significantly inhibited”. For the same molecule, the “T. gondii tachyzoite intracellular proliferation vs control” value ([4]; 0.625–10 μM, concentration-dependent, P ≤ 0.05) was “significantly (P ≤ 0.05) inhibited”, the “clinical toxicity in mice” value [5] was “no obvious clinical toxicity” and the AUC(0-inf) [6] was 3880 ± 308 ng·h/mL. The AUC(0-t) [6] was 3860 ± 301 ng·h/mL, the MRT inf [6] was 1.62 ± 0.464 h and the MRT last [6] was 1.56 ± 0.446 h. For the same molecule, the Tmax [6] was 4.98 min, the half-life [6] was 1.43 ± 0.393 h and the k el [6] was 0.000135 s⁻¹. The “parasite burden in mouse peritoneum” value [7] was “significantly decreased”, the “ultrastructure of T. gondii mitochondria (TEM)” value ([8]; 8 h) was “swollen” and the “ultrastructure of T. gondii (TEM)” value ([8]; 24 h) was “parasite death”. For the same molecule, the “effect on mitochondria of host cells around PVs (TEM)” value ([8]; Vero host cells) was “does not affect”, the “ΔΨm in parasites vs control” value [9] was “significant dose-dependent decreases” and the “ATP levels in parasites vs control” value [10] was “significant dose-dependent decreases”. The “ROS levels in T. gondii vs control” value [11] was “increase”.

With `CC[C@H]1OC(=O)[C@H](C)[C@@H](O[C@H]2C[C@@](C)(OC)[C@@H](O)[C@H](C)O2)[C@H](C)[C@@H](O[C@@H]2O[C@H](C)C[C@H](N(C)C)[C@H]2O)[C@](C)(O)C[C@@H](C)CN(C)[C@H](C)[C@@H](O)[C@]1(C)O` [azithromycin] the inhibition at 11.5 µM ([3]; Toxoplasma gondii, read-out: anti-invasion inhibition rate) was 54% and the “inhibition rate on intracellular proliferation of T. gondii tachyzoites” value ([4]; positive control drug, 24 h, qPCR) was 37.50%.
